Measurements as given in ChEMBL document CHEMBL5506014, “Monophosphoryl Lipid A-Rhamnose Conjugates as a New Class of Vaccine Adjuvants” (J Med Chem, 2024).
Active and inactive are the calls of the source.

Columns and labels:
Type in all cases: functional, organism-based
Settings in all cases: time 38.0 day
Mus musculus [1] = experiment: Immuno-adjuvant activity in sc dosed C57BL/6J mouse model assessed as increase in anti-sTn IgG antibodies level administered on day 1, 15, 22, and 29 and measured on day 27, 31 and 38 by ELISA analysis
Procedure, shortened: (§1)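 Female C57BL/6 mice, 6−8 weeks old, were given s.c. 0.1 mL doses of KLH-sTn (8.0 μg sTn antigen). The conjugate was mixed 1:1 with PBS, Alum, or a liposomal adjuvant. Liposomes were MPLA-Rha conjugate:DSPC:cholesterol at a 10:65:50 molar ratio, hydrated in 20 mM HEPES pH 7.5 with 150 mM NaCl. Pre-immunization day 0 blood served as blank.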

Mus musculus [2] = experiment: Immuno-adjuvant activity in sc dosed C57BL/6J mouse model assessed as increase in IgM antibody level administered on day 1, 15, 22, and 29 and measured on day 27, 31 and 38 by ELISA analysis; procedure, shortened: as §1
Mus musculus [3] = experiment: Immuno-adjuvant activity in sc dosed C57BL/6J mouse model assessed as increase in anti-KLH antibodies level administered on day 1, 15, 22, and 29 and measured on day 27, 31 and 38 by ELISA analysis; procedure, shortened: as §1
Mus musculus [4] = experiment: Immuno-adjuvant activity in sc dosed C57BL/6J mouse model assessed as increase in IgG antibody administered on day 1, 15, 22, and 29 and measured on day 27, 31 and 38 by ELISA analysis; procedure, shortened: as §1
Mus musculus [5] = experiment: Immuno-adjuvant activity in sc dosed C57BL/6J mouse model assessed as increase in anti-KLH IgG antibodies level administered on day 1, 15, 22, and 29 and measured on day 27, 31 and 38 by ELISA analysis; procedure, shortened: as §1
Mus musculus [6] = experiment: Immuno-adjuvant activity in sc dosed C57BL/6J mouse model assessed as increase in anti-KLH IgM antibodies level administered on day 1, 15, 22, and 29 and measured on day 27, 31 and 38 by ELISA analysis; procedure, shortened: as §1
Mus musculus [7] = experiment: Immuno-adjuvant activity in sc dosed C57BL/6J mouse model assessed as increase in anti-KLH total antibodies level administered on day 1, 15, 22, and 29 and measured on day 27, 31 and 38 by ELISA analysis; procedure, shortened: as §1

Measured: Activity

CCCCCCCCCCCC(=O)O[C@H](CCCCCCCCCCC)CC(=O)N[C@H]1[C@H](OC[C@H]2O[C@@H](OC)[C@H](NC(=O)C[C@@H](CCCCCCCCCCC)OC(=O)CCCCCCCCCCC)[C@@H](OC(=O)C[C@H](O)CCCCCCCCC)[C@@H]2O)O[C@H](CNC(=O)CCO[C@@H]2O[C@@H](C)[C@H](O)[C@@H](O)[C@H]2O)[C@@H](OP(=O)(O)O)[C@@H]1OC(=O)C[C@H](O)CCCCCCCCC
active: Mus musculus [1] | Mus musculus [2] | Mus musculus [3] | Mus musculus [4]

CCCCCCCCCCCC(=O)O[C@H](CCCCCCCCCCC)CC(=O)N[C@H]1[C@H](OC[C@H]2O[C@@H](OCCNC(=O)CCO[C@@H]3O[C@@H](C)[C@H](O)[C@@H](O)[C@H]3O)[C@H](NC(=O)C[C@@H](CCCCCCCCCCC)OC(=O)CCCCCCCCCCC)[C@@H](OC(=O)C[C@H](O)CCCCCCCCC)[C@@H]2O)O[C@H](CO)[C@@H](OP(=O)(O)O)[C@@H]1OC(=O)C[C@H](O)CCCCCCCCC
active: all assays above

CCCCCCCCCCCC(=O)O[C@H](CCCCCCCCCCC)CC(=O)N[C@H]1[C@H](OC[C@H]2O[C@@H](OC)[C@H](NC(=O)C[C@@H](CCCCCCCCCCC)OC(=O)CCCCCCCCCCC)[C@@H](OC(=O)C[C@H](O)CCCCCCCCC)[C@@H]2O)O[C@H](CNC(=O)CCO[C@H]2O[C@@H](C)[C@H](O)[C@@H](O)[C@H]2O)[C@@H](OP(=O)(O)O)[C@@H]1OC(=O)C[C@H](O)CCCCCCCCC
active: Mus musculus [2] | Mus musculus [4]

CCCCCCCCCCCC(=O)O[C@H](CCCCCCCCCCC)CC(=O)N[C@H]1[C@H](OC[C@H]2O[C@@H](OCCNC(=O)CCO[C@H]3O[C@@H](C)[C@H](O)[C@@H](O)[C@H]3O)[C@H](NC(=O)C[C@@H](CCCCCCCCCCC)OC(=O)CCCCCCCCCCC)[C@@H](OC(=O)C[C@H](O)CCCCCCCCC)[C@@H]2O)O[C@H](CO)[C@@H](OP(=O)(O)O)[C@@H]1OC(=O)C[C@H](O)CCCCCCCCC
not listed: Mus musculus [1] | Mus musculus [3]
active: all other assays above
